According to publication PMC4899269 (Structure (London, England : 1993), 2016):
Where no end group is shown, it is not given here.

How the values were obtained:
JAK1 FERM–SH2 = experiment: Co-purification and size exclusion chromatography of JAK1/receptor complexes; format: binding, human; conditions: large scale co-expression, Ni-IMAC, TEV cleavage, SDS-PAGE
Outline: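 His-JAK1 FERM–SH2 (G35–K559) co-expressed in insect cells with one of two GST-tagged partners, co-infected at 1:1 viral ratio: GST-IFNLR1 (K250–T299), or a chimera of IFNLR residues K250–R260 fused to IL-10RA K264–K303. Lysates purified by Ni-IMAC then SEC. Complex fractions TEV-cleaved and put through a second SEC round.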

[1] = biological target: human JAK1 FERM–SH2 (as used in BioLayer Interferometry) (human, UniProt P23458 35-559); experiment: BLI
JAK1 FERM–SH2 I240L = JAK1 FERM–SH2 I240L (human, UniProt P23458 35-559, Ile240 to leucine); experiment: BLI
JAK1 FERM–SH2 I240F = JAK1 FERM–SH2 I240F (human, UniProt P23458 35-559, Ile240 to phenylalanine); experiment: BLI
[2] = biological target: human JAK1 FERM–SH2 (residues 35–559), His tag released with TEV (human, UniProt P23458 35-559); experiment: SEC-MALS
Chain of human JAK1 FERM–SH2 (residues 35–559), His tag released with TEV (P23458 35-559): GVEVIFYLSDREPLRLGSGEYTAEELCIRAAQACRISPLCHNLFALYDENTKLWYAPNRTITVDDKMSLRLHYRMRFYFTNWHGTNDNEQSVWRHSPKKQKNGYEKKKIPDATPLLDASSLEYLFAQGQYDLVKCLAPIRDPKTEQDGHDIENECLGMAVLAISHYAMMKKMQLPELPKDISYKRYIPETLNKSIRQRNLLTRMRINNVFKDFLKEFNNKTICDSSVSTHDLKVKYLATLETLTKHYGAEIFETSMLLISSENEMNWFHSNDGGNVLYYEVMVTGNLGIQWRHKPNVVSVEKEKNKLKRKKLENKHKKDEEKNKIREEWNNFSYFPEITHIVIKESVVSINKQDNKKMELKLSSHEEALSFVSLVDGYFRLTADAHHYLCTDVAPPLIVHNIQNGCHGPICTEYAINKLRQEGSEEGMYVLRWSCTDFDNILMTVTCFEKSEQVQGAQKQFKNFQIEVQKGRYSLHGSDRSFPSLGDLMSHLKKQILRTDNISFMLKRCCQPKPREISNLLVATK

Chain of human JAK1 FERM–SH2 (as used in BioLayer Interferometry) (P23458 35-559): as above
Chain of JAK1 FERM–SH2 I240F (P23458 35-559 I240F): as the sequence (P23458 35-559) above, with I206F counted along it
Chain of JAK1 FERM–SH2 I240L (P23458 35-559 I240L): as the sequence (P23458 35-559) above, with I206L counted along it

**Q.** “peptide containing IFNLR1 box1 and box2: GST-tagged IFNLR1 box1/box2 fragment (residues 250–299), co-expressed with JAK1 ({GST}-KTLMGNPWFQRAKMPRALDFSGHTHPVATFQPSRPESVNDLFLCPQKELT)” was tested. Which “complex formation with JAK1 on purification / SEC (in words)” value (JAK1 FERM–SH2) did it give?
**A.** form a stable complex with JAK1

**Q.** “box2 fragment of IFNLR1: GST-tagged fragment of IFNLR1 containing box2 sequences (residues 270–299) ({GST}-SGHTHPVATFQPSRPESVNDLFLCPQKELT)” was tested. Which “complex formation with JAK1 on purification / SEC (in words)” value (JAK1 FERM–SH2) did it give?
**A.** did not co-purify with JAK1

**Q.** For “IL10RA: GST-tagged human receptor cytoplasmic fragment with putative box1 and box2 motifs ({GST}-QLYVRRRKKLPSVLLFKKPSPFIFISQRPSPETQDTIHPLDEEAFLK)”, which “complex formation with JAK1 on purification / SEC (in words)” value (JAK1 FERM–SH2) is on record?
**A.** formed a stable complex with JAK1

B1: biotinylated IFNLR1 box1 peptide (residues 250–270) (peptide, UniProt Q8IU57 250-270, looked up)
peptide: KTLMGNPWFQRAKMPRALDFS
modifications: also: biotin, position not given here
**Q.** Which results are given for B1?
**A.** koff [1]: 0.089 s⁻¹; kon [1]: 72500 M⁻¹ s⁻¹; binding result (JAK1 FERM–SH2 I240L): binds; binding result (JAK1 FERM–SH2 I240F): binds

B2: biotinylated IFNLR1 box1Δbox2 peptide (residues 250–289) (peptide, UniProt Q8IU57 250-289, looked up)
peptide: KTLMGNPWFQRAKMPRALDFSGHTHPVATFQPSRPESVND
modifications: also: biotin, position not given here
**Q.** With B2 as the molecule, how does the koff [1] read?
**A.** 0.0544 s⁻¹

**Q.** And the kon [1]?
**A.** 34600 M⁻¹ s⁻¹

B3: biotinylated IFNLR1 box1/box2 peptide (residues 250–299) (peptide, UniProt Q8IU57 250-299, looked up)
peptide: KTLMGNPWFQRAKMPRALDFSGHTHPVATFQPSRPESVNDLFLCPQKELT
modifications: also: biotin, position not given here
**Q.** Which results are given for B3?
**A.** koff [1]: 0.00355 s⁻¹; kon [1]: 50400 M⁻¹ s⁻¹

B4: IFNLR1 box1/box2 peptide (residues 250–299), GST released with TEV (peptide, UniProt Q8IU57 250-299, looked up)
chain: B3 peptide
**Q.** Which “stoichiometry N” value [2] does the source give for B4 here?
**A.** 1
